# Results from ChEMBL document CHEMBL1255410, “Activity of the investigational fluoroquinolone finafloxacin against ciprofloxacin-sensitive and -resistant Acinetobacter baumannii isolates” (2010).
# How the values were obtained:
# Assay type in all cases: functional
# [1] = test system: Acinetobacter baumannii; experiment: Antimicrobial activity against Acinetobacter baumannii isolate 2 at pH 7.2
# Method in brief: (§1)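 MIC by agar dilution on Mueller-Hinton agar under standard conditions (pH 7.2), against isolates with characterized gyrA/parC genes. Agar pH was checked after solidifying. Plates for both drugs were prepared the same day from freshly made media, and MICs were determined simultaneously with the pH 5.8 set.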
# [2] = test system: Acinetobacter baumannii; experiment: Antimicrobial activity against Acinetobacter baumannii isolate 5 at pH 7.2
# Method in brief: (§2)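 Agar dilution MIC on Mueller-Hinton agar. For the acidic condition, HCl was added to bring the agar to pH 5.8 before pouring the antibiotic plates, and the pH was checked after the agar set. The standard condition was pH 7.2. Both drugs' plates were made the same day from fresh medium, and MICs were read at the same time.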
# [3] = test system: Acinetobacter baumannii; experiment: Antimicrobial activity against Acinetobacter baumannii isolate 8 at pH 7.2
# Method in brief: (§3)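 Agar dilution MIC on Mueller-Hinton agar under standard conditions (pH 7.2). Antibiotic-containing plates were made the same day from freshly prepared medium. Agar pH was checked after solidifying. Both fluoroquinolones were tested simultaneously against A. baumannii isolates with characterized gyrA/parC genes. MICs are in μg/ml.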
# [4] = test system: Acinetobacter baumannii; experiment: Antimicrobial activity against Acinetobacter baumannii isolate 11 at pH 7.2; method in brief: as §1
# [5] = test system: Acinetobacter baumannii; experiment: Antimicrobial activity against Acinetobacter baumannii isolate 12 at pH 7.2; method in brief: as §1
# [6] = test system: Acinetobacter baumannii; experiment: Antimicrobial activity against Acinetobacter baumannii isolate 18 at pH 7.2; method in brief: as §1
# [7] = test system: Acinetobacter baumannii; experiment: Antimicrobial activity against Acinetobacter baumannii isolate 20 harboring GyrA Ser83-Leu mutation at pH 7.2; method in brief: as §1
# [8] = test system: Acinetobacter baumannii; experiment: Antimicrobial activity against Acinetobacter baumannii isolate 22 harboring GyrA Ser83-Leu mutation at pH 7.2; method in brief: as §1
# [9] = test system: Acinetobacter baumannii; experiment: Antimicrobial activity against Acinetobacter baumannii isolate 23 harboring GyrA Glu87-Gly mutation at pH 7.2; method in brief: as §1
# [10] = test system: Acinetobacter baumannii; experiment: Antimicrobial activity against Acinetobacter baumannii isolate 25 harboring GyrA Ser83-Leu mutation at pH 7.2; method in brief: as §1
# [11] = test system: Acinetobacter baumannii; experiment: Antimicrobial activity against Acinetobacter baumannii isolate 27 harboring GyrA Ser83-Leu mutation at pH 7.2; method in brief: as §1
# [12] = test system: Acinetobacter baumannii; experiment: Antimicrobial activity against Acinetobacter baumannii isolate 29 harboring GyrA Ser83-Leu mutation at pH 7.2; method in brief: as §1
# [13] = test system: Acinetobacter baumannii; experiment: Antimicrobial activity against Acinetobacter baumannii isolate 31 harboring GyrA Ser83-Leu mutation at pH 7.2; method in brief: as §1
# [14] = test system: Acinetobacter baumannii; experiment: Antimicrobial activity against Acinetobacter baumannii isolate 32 harboring GyrA Ser83-Leu mutation at pH 7.2; method in brief: as §2
# [15] = test system: Acinetobacter baumannii; experiment: Antimicrobial activity against Acinetobacter baumannii isolate 39 harboring GyrA Ser83-Leu mutation at pH 7.2; method in brief: as §2
# [16] = test system: Acinetobacter baumannii; experiment: Antimicrobial activity against Acinetobacter baumannii isolate 41 harboring GyrA Ser83-Leu mutation at pH 7.2; method in brief: as §2
# [17] = test system: Acinetobacter baumannii; experiment: Antimicrobial activity against Acinetobacter baumannii isolate 49 harboring GyrA Ser83-Leu and ParC Ser80-Leu mutation at pH 7.2; method in brief: as §2
# [18] = test system: Acinetobacter baumannii; experiment: Antimicrobial activity against Acinetobacter baumannii isolate 52 harboring GyrA Ser83-Leu and ParC Ser80-Leu mutation at pH 7.2; method in brief: as §2
# [19] = test system: Acinetobacter baumannii; experiment: Antimicrobial activity against Acinetobacter baumannii isolate 62 harboring GyrA Ser83-Leu and ParC Ser80-Leu mutation at pH 7.2; method in brief: as §3
# [20] = test system: Acinetobacter baumannii; experiment: Antimicrobial activity against Acinetobacter baumannii isolate 63 harboring GyrA Ser83-Leu and ParC Glu84-Lys mutation at pH 7.2; method in brief: as §3
# [21] = test system: Acinetobacter baumannii; experiment: Antimicrobial activity against Acinetobacter baumannii isolate 64 harboring GyrA Ser83-Leu and ParC Ser80-Leu mutation at pH 7.2; method in brief: as §3
# [22] = test system: Acinetobacter baumannii; experiment: Antimicrobial activity against Acinetobacter baumannii isolate 65 harboring GyrA Ser83-Leu and ParC Ser80-Leu mutation at pH 7.2; method in brief: as §3
# [23] = test system: Acinetobacter baumannii; experiment: Antimicrobial activity against Acinetobacter baumannii isolate 2 at pH 5.8
# Method in brief: (§4)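 MIC by agar dilution on Mueller-Hinton agar acidified to pH 5.8 with HCl before antibiotic-containing plates were poured. Agar pH was rechecked once the agar had solidified. Isolates had characterized gyrA/parC genes. Plates for both drugs were made the same day from fresh media, and MICs were read in parallel with the standard-pH set.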
# [24] = test system: Acinetobacter baumannii; experiment: Antimicrobial activity against Acinetobacter baumannii isolate 3 at pH 5.8; method in brief: as §4
# [25] = test system: Acinetobacter baumannii; experiment: Antimicrobial activity against Acinetobacter baumannii isolate 6 at pH 5.8
# Method in brief: (§5)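 Agar dilution MIC on Mueller-Hinton agar acidified to pH 5.8 with HCl before the antibiotic-containing plates were poured. Agar pH was checked after solidifying. Plates were made the same day from fresh medium. Both fluoroquinolones were tested simultaneously against A. baumannii isolates with characterized gyrA/parC genes. MICs are in μg/ml.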
# [26] = test system: Acinetobacter baumannii; experiment: Antimicrobial activity against Acinetobacter baumannii isolate 9 at pH 5.8; method in brief: as §5
# [27] = test system: Acinetobacter baumannii; experiment: Antimicrobial activity against Acinetobacter baumannii isolate 14 at pH 5.8; method in brief: as §4
# [28] = test system: Acinetobacter baumannii; experiment: Antimicrobial activity against Acinetobacter baumannii isolate 15 at pH 5.8; method in brief: as §4
# [29] = test system: Acinetobacter baumannii; experiment: Antimicrobial activity against Acinetobacter baumannii isolate 19 harboring GyrA Ser83-Leu mutation at pH 5.8; method in brief: as §4
# [30] = test system: Acinetobacter baumannii; experiment: Antimicrobial activity against Acinetobacter baumannii isolate 20 harboring GyrA Ser83-Leu mutation at pH 5.8; method in brief: as §4
# [31] = test system: Acinetobacter baumannii; experiment: Antimicrobial activity against Acinetobacter baumannii isolate 21 harboring GyrA Ser83-Leu mutation at pH 5.8; method in brief: as §4
# [32] = test system: Acinetobacter baumannii; experiment: Antimicrobial activity against Acinetobacter baumannii isolate 24 harboring GyrA Ser83-Leu mutation at pH 5.8; method in brief: as §4
# [33] = test system: Acinetobacter baumannii; experiment: Antimicrobial activity against Acinetobacter baumannii isolate 26 harboring GyrA Ser83-Leu mutation at pH 5.8; method in brief: as §4
# [34] = test system: Acinetobacter baumannii; experiment: Antimicrobial activity against Acinetobacter baumannii isolate 29 harboring GyrA Ser83-Leu mutation at pH 5.8; method in brief: as §4
# [35] = test system: Acinetobacter baumannii; experiment: Antimicrobial activity against Acinetobacter baumannii isolate 30 harboring GyrA Ser83-Leu mutation at pH 5.8; method in brief: as §4
# [36] = test system: Acinetobacter baumannii; experiment: Antimicrobial activity against Acinetobacter baumannii isolate 31 harboring GyrA Ser83-Leu mutation at pH 5.8; method in brief: as §4
# [37] = test system: Acinetobacter baumannii; experiment: Antimicrobial activity against Acinetobacter baumannii isolate 36 harboring GyrA Ser83-Leu mutation at pH 5.8; method in brief: as §2
# [38] = test system: Acinetobacter baumannii; experiment: Antimicrobial activity against Acinetobacter baumannii isolate 41 harboring GyrA Ser83-Leu mutation at pH 5.8; method in brief: as §2
# [39] = test system: Acinetobacter baumannii; experiment: Antimicrobial activity against Acinetobacter baumannii isolate 44 harboring GyrA Ser83-Leu and ParC Glu84-Lys mutation at pH 5.8; method in brief: as §2
# [40] = test system: Acinetobacter baumannii; experiment: Antimicrobial activity against Acinetobacter baumannii isolate 47 harboring GyrA Ser83-Leu and ParC Ser80-Phe mutation at pH 5.8; method in brief: as §2
# [41] = test system: Acinetobacter baumannii; experiment: Antimicrobial activity against Acinetobacter baumannii isolate 50 harboring GyrA Ser83-Leu and ParC Ser80-Leu mutation at pH 5.8; method in brief: as §2
# [42] = test system: Acinetobacter baumannii; experiment: Antimicrobial activity against Acinetobacter baumannii isolate 61 harboring GyrA Ser83-Leu and ParC Ser80-Leu mutation at pH 5.8; method in brief: as §5
# [43] = test system: Acinetobacter baumannii; experiment: Antimicrobial activity against Acinetobacter baumannii isolate 37 harboring GyrA Ser83-Leu mutation at pH 7.2; method in brief: as §2
structure (smiles),measurement,setting,value
N#Cc1c(N2C[C@@H]3NCCO[C@H]3C2)c(F)cc2c(=O)c(C(=O)O)cn(C3CC3)c12 [FINAFLOXACIN],MIC,[1],0.5 µg/mL
same,MIC,[2],0.25 µg/mL
same,MIC,[3],0.25 µg/mL
same,MIC,[4],0.25 µg/mL
same,MIC,[5],1 µg/mL
same,MIC,[6],1 µg/mL
same,MIC,[7],1 µg/mL
same,MIC,[8],8 µg/mL
same,MIC,[9],8 µg/mL
same,MIC,[10],16 µg/mL
same,MIC,[11],16 µg/mL
same,MIC,[12],32 µg/mL
same,MIC,[13],16 µg/mL
same,MIC,[14],16 µg/mL
same,MIC,[15],16 µg/mL
same,MIC,[16],16 µg/mL
same,MIC,[17],16 µg/mL
same,MIC,[18],32 µg/mL
same,MIC,[19],64 µg/mL
same,MIC,[20],64 µg/mL
same,MIC,[21],64 µg/mL
same,MIC,[22],64 µg/mL
same,MIC,[23],0.12 µg/mL
same,MIC,[24],0.06 µg/mL
same,MIC,[25],0.06 µg/mL
same,MIC,[26],0.12 µg/mL
same,MIC,[27],0.25 µg/mL
same,MIC,[28],0.12 µg/mL
same,MIC,[29],0.12 µg/mL
same,MIC,[30],0.06 µg/mL
same,MIC,[31],0.25 µg/mL
same,MIC,[32],2 µg/mL
same,MIC,[33],2 µg/mL
same,MIC,[34],4 µg/mL
same,MIC,[35],0.5 µg/mL
same,MIC,[36],1 µg/mL
same,MIC,[37],2 µg/mL
same,MIC,[38],2 µg/mL
same,MIC,[39],4 µg/mL
same,MIC,[40],4 µg/mL
same,MIC,[41],4 µg/mL
same,MIC,[42],8 µg/mL
same,MIC,[43],16 µg/mL
